Series [1] is classed as in vivo, human.
The target in a further series is exogenous bovine Xa (Bos taurus, UniProt P00743). The experiment in a line: Plasma concentration by functional anti-Xa test in orthopaedic patients. It counts as in vivo. The note with it: for range of concentrations observed with the anti-Xa functional tests: T0, before starting the treatment.
In series [2] the test system is activated partial thromboplastin clotting time (aPTT). The series can be described thus: Activated partial thromboplastin time. Particulars: at peak concentration and at steady state (T2–T3). It counts as in vivo, human. The essentials:
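Blood drawn the day before surgery (T0), then 2 h ± 10 min post-dose on day 4 ± 1 (T2) and day 7 ± 1 (T3). aPTT (s) run on an automated coagulation analyser. Reported as median and 25th–75th percentiles; Wilcoxon signed-rank test for repeated measures.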

For series [3] the following is noted: healthy Japanese individuals, cited from earlier work.

Read-outs that look alike come from different tables or passages of the source.

Chain of exogenous bovine Xa (P00743 234-492 limits assumed): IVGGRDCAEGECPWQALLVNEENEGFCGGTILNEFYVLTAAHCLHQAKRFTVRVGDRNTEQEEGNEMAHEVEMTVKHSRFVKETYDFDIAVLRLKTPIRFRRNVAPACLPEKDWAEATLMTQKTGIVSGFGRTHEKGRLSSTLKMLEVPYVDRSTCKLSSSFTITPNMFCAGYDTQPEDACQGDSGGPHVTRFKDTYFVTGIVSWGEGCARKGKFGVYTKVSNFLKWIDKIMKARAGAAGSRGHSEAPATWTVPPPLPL
Chain of exogenous bovine Xa (P00743 41-180 limits assumed): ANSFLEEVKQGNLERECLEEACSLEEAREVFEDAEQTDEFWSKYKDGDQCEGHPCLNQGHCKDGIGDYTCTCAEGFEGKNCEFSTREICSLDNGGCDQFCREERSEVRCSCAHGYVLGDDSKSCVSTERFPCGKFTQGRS

Usually Cmax stands for the highest concentration seen after dosing. As to `COc1ccc(-n2nc(C(N)=O)c3c2C(=O)N(c2ccc(N4CCCCC4=O)cc2)CC3)cc1` [Apixaban], the Cmax is 75 ± 37 ng/mL in series [1] (human, plasma, oral, 2.5 mg); 84 ng/mL in series [3] (after 7 days of 2.5-mg twice-daily treatment); 51 ± 25 ng/mL in series [3] (after a first intake of 2.5 mg). Besides, the “plasma concentration by anti-Xa functional assay, arithmetic mean and SD” value at exogenous bovine Xa (T0 (D−1), before starting the treatment) came out at 6 ± 7.5 ng/mL. For the same compound, the “range of concentrations observed with the anti-Xa functional tests” value at exogenous bovine Xa lay within 0 to 24 ng/mL. Also, the “mean increase in aPTT” value in series [2] came out at 6 s. Also, the “minimum period before reaching the steady state” value in series [3] (2.5 mg twice daily) is on record as no less than 3 treatment days.

As to `O=C(NC[C@H]1CN(c2ccc(N3CCOCC3=O)cc2)C(=O)O1)c1ccc(Cl)s1` [Rivaroxaban], the “interindividual variation in the Cmax (coefficient of variation)” value in series [1] (T1, first intake the day after surgery) was “around 100%”. On exogenous bovine Xa, the “range of concentrations observed with the anti-Xa functional tests” value is 0 to 25 ng/mL. In series [2], the “mean increase in aPTT” value is recorded as 15 s.

Values taken from publication PMC4664024 (Blood Coagulation & Fibrinolysis, 2015).
